Assay outcomes deposited in PubChem BioAssay by Johns Hopkins Ion Channel Center.
Most compounds without a hit are left out; they make up all but 3.5% or so of the library.
RGS4 act: RGS4 potentiation or activation; HEK293 M3R/inducible RGS4, carbachol calcium flux Fluo4; stronger effect = lower value; B-score at 10 µM; 310,000 compounds, 0.92% hits;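 active means B-score of the integrated calcium signal more than 4 SD below the library mean, with starting fluorescence not abnormally high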;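 further: negative B-score means reduced calcium response which marks RGS4 activation or potentiation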
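test system = HEK293 cells with stable M3R and inducible RGS4 | schedule = recording 10 s baseline at 1 Hz, 100 s post-agonist | technique = Fluo4-AM (2 µM) calcium-flux fluorescence, kinetic read | measure = Agonist-evoked peak-minus-minimum fluorescence over baseline, integrated ratio, B score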
RGS4 block: inhibitors of human RGS4 | P49798 | HEK293 M3R/RGS4 inducible, Fluo-4 calcium flux; stronger effect = higher value; triggered by carbachol at its EC20 | B-score at 10 µM | 310,000 compounds, 0.45% hits | AID 463165;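 active means B-score, a plate-corrected calcium signal, over three deviations above library mean, with baseline fluorescence within five deviations of library mean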;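 further: RGS4 expression induced by doxycycline in cells with stable M3 receptor; B-score is computed from the integrated fluorescence ratio over baseline after carbachol; higher B-score means a larger calcium signal and so more RGS4 inhibition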
Target sequence (P49798 whole entry, looked up): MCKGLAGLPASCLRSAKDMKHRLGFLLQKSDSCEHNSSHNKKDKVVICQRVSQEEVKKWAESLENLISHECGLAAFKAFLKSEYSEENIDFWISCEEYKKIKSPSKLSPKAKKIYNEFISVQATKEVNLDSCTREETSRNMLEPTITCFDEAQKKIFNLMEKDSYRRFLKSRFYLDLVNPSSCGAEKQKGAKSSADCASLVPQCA
MrgX1 ag: human MrgX1 receptor agonism, primary screen; Q96LB2; MrgX1-HEK293 cells, Fluo-4 calcium fluorescence, agonist mode; stronger effect = higher value; B-score at 10 µM; 310,000 compounds, 0.44% hits; AID 588627;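 active means calcium response B-score plate-corrected fluorescence ratio at least 3 library SD, with starting fluorescence B-score inside 5 SD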
Target sequence (Q96LB2 whole entry, looked up): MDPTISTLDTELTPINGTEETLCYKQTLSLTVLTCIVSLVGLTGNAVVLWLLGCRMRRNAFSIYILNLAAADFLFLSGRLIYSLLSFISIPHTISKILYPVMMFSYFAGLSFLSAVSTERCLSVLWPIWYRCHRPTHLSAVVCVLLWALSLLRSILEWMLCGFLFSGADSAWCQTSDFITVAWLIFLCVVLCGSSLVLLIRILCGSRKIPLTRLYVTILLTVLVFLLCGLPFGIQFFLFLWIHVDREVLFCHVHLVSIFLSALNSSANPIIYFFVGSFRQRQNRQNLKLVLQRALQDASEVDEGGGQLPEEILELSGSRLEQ
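Test system: HEK293 cells stably expressing human MrgX1 receptor; amount: 15,000 cells per well; doses: compound delivered in addition one of three; times: overnight plating before 1 h dye loading; detection: Fluo-4 NW calcium-flux fluorescence, kinetic read; read-out basis: B-scored fluorescence response ratio; controls: positive and negative controls per plate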
MrgX1 antag: antagonists of human MrgX1 receptor | Q96LB2 | MRGX1-HEK293 calcium flux, Fluo-4, BAM8-22 antagonism; stronger effect = lower value | B-score at 10 µM | 310,000 compounds, 1.3% hits;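 active means calcium-response B-score plate-corrected more than 3 library SD below zero, starting fluorescence within 5 deviations, no agonist response on first addition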;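 further: peak minus trough fluorescence over baseline after final BAM8-22 challenge near maximal dose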
MrgX1 PAM: allosterically activates human MrgX1 receptor signaling. 310,000 compounds, 0.63% hits. B-score at 10 µM. MrgX1-HEK293, Fluo-4 calcium flux, FDSS; stronger effect = higher value. Q96LB2;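 active means plate-corrected calcium response at least 3 library SD above typical, normal starting fluorescence, not activating the receptor alone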;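 further: compound read alongside a low EC10 to EC30 dose of BAM8-22 agonist; peak minus trough fluorescence over baseline measured at the second addition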
MrgX1 ag confirm: human MrgX1 agonism, re-confirmation screen. 600 compounds, 78% hits. shares compounds with MrgX1 ag. MrgX1-HEK293, Fluo-4 calcium fluorescence, FDSS. activation, % at 10 µM;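 active means calcium signal rise, corrected for plate position, at least 3 library SD high, with starting brightness within 5 such deviations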
HEK293 Ca flux: counter-screen for MrgX1 antagonists: effect in parental HEK293 cells | Fluo-4 calcium fluorescence, FDSS | shares compounds with MrgX1 antag | fluorescence ratio F(max-min)/F0 at 10 µM | 4,000 compounds, 2% hits | AID 624111;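 active means duplicate-averaged calcium fluorescence ratio at least three times the standard deviation of buffer wells, a nonspecific response in parental cells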
HEK293 Ca counter: activity in parental HEK293 cells without MrgX1; 4,000 compounds, 0.4% hits; fluorescence ratio F(max-min)/F0 at 10 µM; shares compounds with MrgX1 antag; parental HEK293 calcium flux, Fluo-4 fluorescence ratio; stronger effect = higher value; AID 624114;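 active means calcium fluorescence ratio, averaged over duplicates, at least 3 SD of the buffer-well ratio, meaning a nonspecific response in receptor-free cells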;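 further: untransfected parental HEK293 lacking MrgX1 used as counterscreen for MrgX1 allosteric activators; fluorescence change taken during the second addition on a kinetic imager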
HEK293 Ca cntr2: MrgX1 activator counter-screen hit in parental HEK293 cells; fluorescence ratio F(max-min)/F0 at 10 µM; 4,000 compounds, 8.7% hits; Fluo-4 calcium fluorescence (FDSS); stronger effect = higher value; AID 624115; shares compounds with MrgX1 antag;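 active means calcium fluorescence ratio at least three times the spread of buffer wells, meaning a non-specific response in parental cells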
* hit, by the source's call; i = inactive; . = no result given.

SMILES	RGS4 act	RGS4 block	MrgX1 ag	MrgX1 antag	MrgX1 PAM	MrgX1 ag confirm	HEK293 Ca flux	HEK293 Ca counter	HEK293 Ca cntr2
COc1cc(/C=C/C(=O)CC(=O)/C=C/c2ccc(O)c(OC)c2)ccc1O	i	i	143*	i	i	i	0.0325*	i	212*
CCOC(=O)N1CCN(C(=O)c2c[nH]c3ccc(S(=O)(=O)N(C)c4cccc(C)c4)cc3c2=O)CC1	i	i	34.2*	i	i	191.5%*	i	i	49.5*
CCc1ccc(-c2ccc(SCC(=O)Nc3nnc(C)s3)nn2)cc1	i	i	i	i	i	.	.	.	.
O=C(Nc1ccc(C(=O)Nc2ccccc2Cl)cc1)c1cccnc1	i	i	i	i	i	.	.	.	.
O=C1Nc2ccccc2C1=Nc1ccc(F)cc1	i	i	i	i	i	.	.	.	.
N#CCn1c(CCl)nc2ccccc2c1=O	i	i	42.3*	i	i	198.2%*	i	i	i
CN(CCCC1CCCC1)C(=O)c1cc(COc2ccc(F)cc2F)on1	i	i	i	i	i	.	.	.	.
O=C(Nc1ccc(S(=O)(=O)NCc2ccccc2)cc1)C1CCCCC1	i	i	i	i	i	.	.	.	.
Cc1cccc(NC(=O)C(=O)NCCc2c[nH]c3ccccc23)c1C	i	i	i	i	i	.	.	.	.
CC(=O)Nc1ccc(S(=O)(=O)/N=C2\SCCN2S(=O)(=O)c2ccc(NC(C)=O)cc2)cc1	i	i	41.1*	i	i	270.3%*	i	i	i
N#CSCC(=O)c1cccc2ccccc12	.	.	26.8*	i	i	230.4%*	i	i	i
COC(=O)C1=C(N)Oc2cc(C)n(Cc3cccnc3)c(=O)c2C1c1cc(OC)ccc1OC (stereo not drawn)	i	i	i	i	i	.	.	.	.
CCOc1ccc(-n2c(C)nc3cc(C(=O)NCC4CCCO4)ccc32)cc1 (stereo not drawn)	i	i	i	i	i	.	.	.	.
COc1cc(/C=C2/C(=N)N3C(SC)=NSC3=NC2=O)ccc1OC(=O)c1ccco1	i	i	70.9*	i	i	227.4%*	i	i	48.4*
O=C(NC1CCCN(Cc2ccccc2F)C1)c1cccs1 (stereo not drawn)	i	i	i	i	i	.	.	.	.
CCOC(=O)Nc1ccc2c(c1)N(C(=O)N(CC)CC)c1ccccc1CC2	i	i	38.4*	i	i	161.0%*	i	i	46.5*
Clc1ccc(-c2noc3c2-c2nc(Cc4cccc5ccccc45)sc2CC3)cc1	i	i	i	i	i	.	.	.	.
CC12CC3CC(C)(C1)CC(Nc1nc(N4CCOCC4)nc4ccccc14)(C3)C2	i	i	i	i	i	.	.	.	.
COc1ccc(/C(N)=N/OC(=O)c2cccs2)cc1	i	i	i	i	i	.	.	.	.
Nc1ccc2nc(-c3ccccc3)sc2c1	i	i	i	i	i	.	.	.	.
Cc1cc2nc(=O)c(/C=C3\C=Nc4ccccc43)c(N)n2o1	i	i	i	i	i	.	.	.	.
NC(=O)N/N=C/c1ccc(OCc2cccc(Cl)c2)cc1	i	i	i	i	i	.	.	.	.
CCOc1ccc(CSC(=N)N)cc1Cl	i	i	33*	i	i	179.3%*	i	i	i
